# Xi reactivation: X-chromosome reactivation activator; XiGFP mouse fibroblasts, % GFP-positive cells imaging, 3 d; cells co-treated with 5-aza-dC sensitizer; scaled so ellipticine positive control = 100%; activation, % at 7.58 µM; actives 0.055% (n = 360,000); AID 743238;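 active = mean normalized replicate activation at least 10% and every replicate at or above 10%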;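 also: 0% = median of on-plate neutral control wells and 100% = ellipticine 6 µM median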
#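 Material: SV40-immortalized XiGFP fibroblast cells, line 68-5-11 | Buffer or medium: DMEM containing 5-aza-dC | Dosing: One concentration, pinned | Times: 3 d treatment, 15 min room-temperature fixation | Controls: Ellipticine 6 µM positive control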
# E-sel inducer: induces E-selectin expression in human endothelial cells; P16581; HUVEC E-selectin immunofluorescence imaging; normalized: neutral wells 0, TNF-alpha wells 100; activation, % at 7.58 µM; actives 0.37% (n = 260,000);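 active = mean E-selectin-positive cell signal at least 10% of the positive control, reached in at least 60% of replicates, without over 20% cell loss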
# Target sequence (P16581 whole entry, looked up): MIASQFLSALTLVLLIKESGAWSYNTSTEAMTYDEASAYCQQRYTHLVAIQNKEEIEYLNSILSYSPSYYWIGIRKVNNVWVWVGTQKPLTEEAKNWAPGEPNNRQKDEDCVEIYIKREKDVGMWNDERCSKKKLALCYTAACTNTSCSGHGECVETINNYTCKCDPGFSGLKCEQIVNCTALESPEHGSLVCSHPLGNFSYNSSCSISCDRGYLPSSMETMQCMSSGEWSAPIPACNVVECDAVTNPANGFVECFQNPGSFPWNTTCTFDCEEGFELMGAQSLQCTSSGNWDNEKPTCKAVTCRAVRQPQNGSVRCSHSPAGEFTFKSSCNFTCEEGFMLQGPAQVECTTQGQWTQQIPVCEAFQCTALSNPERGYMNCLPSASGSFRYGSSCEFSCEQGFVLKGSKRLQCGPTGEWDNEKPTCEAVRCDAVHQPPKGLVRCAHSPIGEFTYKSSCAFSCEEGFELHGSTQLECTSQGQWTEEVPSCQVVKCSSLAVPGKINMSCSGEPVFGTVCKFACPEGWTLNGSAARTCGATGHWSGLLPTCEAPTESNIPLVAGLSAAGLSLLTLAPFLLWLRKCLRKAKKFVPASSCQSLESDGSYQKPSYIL
#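 Read-out basis: % PE-positive cells; Test system: HUVEC primary endothelial cells; Technique: immunofluorescence imaging; Dosing: single-point compound dose.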
# CFTR F508del cor: CFTR F508del correction in bronchial cells. CFBE cells, YFP halide quenching; stimulated with forskolin plus potentiator P3; % fluorescence drop versus neutral controls. activity (quench increase), % at 7.58 µM. actives 0.36% (n = 350,000). AID 720511;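 active = mean added fluorescence quench of at least 8% versus neutral control, with both replicates also reaching 8%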;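 also: cells transiently co-express mutant CFTR-F508del with the halide-sensitive YFP; corrector assay measuring rescue of mutant channel to the surface after 24 h compound exposure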
# Starred values were filed as active, the others as inactive; / = no result shown; ! = a repeat was not active. An excerpt weighted towards active compounds, which were near 0.61% of everything screened.
SMILES,Xi reactivation,E-sel inducer,CFTR F508del cor
O=C(CN1C(=O)c2cccc3cccc(c23)C1=O)NCCCO,0.4,63.5*,0.0
COc1ccc(NC(=O)N(C)C[C@H]2Oc3ccc(NS(=O)(=O)c4c(C)noc4C)cc3CC(=O)N([C@@H](C)CO)C[C@@H]2C)cc1,-0.8,/,0.8
COc1cc(CCC(=O)OCC(=O)Nc2ccccc2C#N)cc(OC)c1OC,0.4,458.4*,4.9
CCCNC(=O)N1[C@H](CO)[C@@H](c2ccc(C3=CCCC3)cc2)[C@@H]1CN(C)C(C)=O,0.0,0.2,8.1*
CO[C@H](CN(C)S(=O)(=O)c1ccc(C)cc1)[C@@H](C)CN([C@H](C)CO)S(=O)(=O)c1cccc(Cl)c1,0.2,0.1,3.0
C[C@@H]1CN([C@@H](C)CO)C(=O)c2cc(-c3ccc(F)cc3)cnc2O[C@H]1CN(C)Cc1cncnc1,0.2,0.6,-2.6
CCN(c1ccc(OC)cc1)S(=O)(=O)c1ccc(-c2cc(C)no2)s1,0.2,/,2.2
COc1cc(-c2cc(=O)c3c(O)cc(O)cc3o2)cc(OC)c1OC,/,/,-4.6
C/C(=N\NC(=O)c1c([N+](=O)[O-])c(C)nn1C)c1ccc(NC(=O)C2CCCC2)cc1,1.3,/,5.7
COc1ccc(S(=O)(=O)Nc2ccc3c(c2)C(=O)N([C@H](C)CO)C[C@@H](C)[C@@H](CN(C)C(=O)CCC(F)(F)F)OCCCC[C@H](C)O3)cc1,0.0,-0.1,-0.6
O=S(=O)(Nc1cccc2[nH]ncc12)c1cccs1,0.0,32.9*,-3.0
NC(N)=NN=C(c1ccc(F)cc1)c1ccc(C(F)(F)F)cc1,1.2,-0.1,12.5*
O=C(N/N=C/c1ccc(C(F)(F)F)cc1)c1ccc(O)cc1,0.2,19.7,1.3
C[C@H](CO)N1C[C@H](C)[C@H](CN(C)C(=O)NC2CCCCC2)Oc2cc(C#Cc3cccc(F)c3)ccc2S1(=O)=O,-0.1,-3.7,8.4*
COc1ccc(S(=O)(=O)Nc2ccc3c(c2)C(=O)N([C@H](C)CO)C[C@H](C)[C@H](CN(C)Cc2ccc4c(c2)OCO4)OCCCC[C@H](C)O3)cc1,0.0,-0.2,-0.8
CCCC#Cc1ccc2c(c1)O[C@H](CN(C)C(=O)c1cnccn1)[C@@H](C)CN([C@H](C)CO)S2(=O)=O,0.0,-0.2,0.7
Cc1ccc(-c2nn(-c3ccccc3)cc2C(=O)N2CCN(c3ccccn3)CC2)cc1,-0.1,/,15.2*
C[C@H](CO)N1C[C@H](C)[C@H](CN(C)C(=O)Nc2ccc3c(c2)OCO3)Oc2ccc(NC(=O)CCCCCC(=O)Nc3ccccc3N)cc2C1=O,0.0,23.5,2.1
CCCc1nc(SC2CCCC2)c2c(=O)n(C)c(=O)n(C)c2n1,0.0,-0.5,8.1*
COC(=O)c1ccc(NC(=O)COc2cccc3c2OC(C)(C)C3)cc1,0.1,/,-2.8
O=C(CN(Cc1ccco1)Cc1ccco1)Nc1cc(S(=O)(=O)N2CCCCC2)ccc1Cl,-0.3,/,9.4*
C[C@@H]1CCCCO[C@@H](CN(C)C(=O)Cc2ccccc2)[C@H](C)CN([C@@H](C)CO)C(=O)c2cc(NC(=O)CCC(F)(F)F)ccc2O1,0.0,/,0.1
CCCN1[C@H](C(=O)NCCOC)[C@@H](CO)[C@@H]2Cn3c(ccc(-c4ccc(C(=O)N(C)C)cc4)c3=O)[C@@H]21,0.2,-0.3,/
CCOC(=O)c1c(NC(=O)C(=O)N/N=C/c2ccccc2OC)sc2c1CCCCC2,0.0,/,/
CC(C)NC(=O)N(C)C[C@@H]1Oc2ccc(NC(=O)CCCN(C)C)cc2C(=O)N([C@@H](C)CO)C[C@H]1C,0.1,241.6*,-3.0
SMILES,Xi reactivation,E-sel inducer,CFTR F508del cor
C[C@H]1CN([C@@H](C)CO)C(=O)c2cc(NC(=O)Nc3ccc(F)cc3)ccc2O[C@H]1CN(C)C(=O)Nc1ccc(F)cc1,0.3,0.5,-1.8
CNC(=O)C[C@@H]1CC[C@@H]2[C@H](COC[C@H](O)CN2S(=O)(=O)c2cccc(Cl)c2)O1,0.1,0.0,2.9
Cc1noc(C)c1NC(=O)N(C)C[C@H]1Oc2ccc(NC(=O)Nc3ccc(C(F)(F)F)cc3)cc2CC(=O)N([C@H](C)CO)C[C@@H]1C,0.2,-0.3,-0.6
C[C@H](CO)N1C[C@H](C)[C@H](CN(C)C(=O)Nc2ccc3c(c2)OCO3)OCCCC[C@H](C)Oc2ccc(NC(=O)Nc3ccc(C(F)(F)F)cc3)cc2C1=O,0.2,2.8,4.5
C[C@]12C=CC(=O)C=C1CC[C@@H]1C2[C@@H](O)C[C@@]2(C)C1CC[C@]2(O)C(=O)COC(=O)CCC(=O)O (some centres undefined),0.0,0.0,8.2*
Cc1ccnc2c1ccc1ccccc12,0.0,-0.2,-2.7
CC(OC(=O)c1nsc(Cl)c1Cl)C(=O)NCCc1ccccc1 (centres undefined),0.4,28.7*,-3.6
C[C@H]1CN([C@@H](C)CO)C(=O)c2cc(N(C)C)ccc2O[C@H]1CN(C)S(=O)(=O)c1cn(C)cn1,-0.7,415.2*,-2.1
Cn1c(CC(=O)NN)c(Sc2ccccc2)c2ccccc21,0.3,-0.1,11.8*
CN1C(=O)c2cc(NS(=O)(=O)c3cccc(F)c3)ccc2OC[C@@H]2O[C@H](CC(=O)N3CCc4ccccc4C3)CC[C@@H]21,0.0,0.0,3.7
CCN1C(=O)/C(=C/C=C2\C=CN(CC)c3ccccc32)SC1=S,0.0,/,/
CCOCCCNC(=O)C(c1ccc(C)cc1)N(Cc1cccs1)C(=O)c1ccccn1 (centres undefined),26.2*,/,1.6
CCS(=O)(=O)Nc1ccc2c(c1)C(=O)N(C)C[C@@H](OC)[C@@H](C)CN(Cc1ccccn1)[C@H](C)CO2,0.1,1.0,-2.2
C[C@H](CO)N1C[C@H](C)[C@H](CN(C)C(=O)CCCN(C)C)OCCCC[C@H](C)Oc2ccc(NC(=O)C3CCCCC3)cc2C1=O,-1.2,0.0,-0.3
COc1cccc2c1C(=O)c1c(O)c3c(c(O)c1C2=O)CC(O)(C(C)=O)CC3OC1CC(N(C)C)C(O)C(C)O1 (centres undefined),0.0,/,33.9*
CN(C)C(=O)C[C@H]1CC[C@H]2[C@@H](COc3ccc(NC(=O)NCc4ccccc4)cc3C(=O)N2C)O1,0.0,-0.1,1.7
CCCc1nc(SCC(=O)N2CCC(C)CC2)c2c(=O)n(C)c(=O)n(C)c2n1,0.1,/,-1.0
COc1cccc2c1C(=O)C=C(C)C2=O,0.0,/,15.7*
O=[N+]([O-])c1ccc(C[n+]2ccc(Cc3ccccc3)cc2)cc1,7.1,/,3.2
COc1cccc(-c2cnc3c(c2)C(=O)N([C@@H](C)CO)C[C@H](C)[C@H](CN(C)C(=O)Nc2ccccc2F)O3)c1,0.0,-0.2,0.1
Cc1noc(C)c1S(=O)(=O)Nc1ccc2c(c1)C(=O)N([C@H](C)CO)C[C@@H](C)[C@H](CN(C)C(=O)Nc1ccc(C(F)(F)F)cc1)O2,0.0,17.4,-1.3
COc1ccc([C@H]2C[C@H](n3cc(-c4ccc(F)cc4)nn3)[C@@H](O)CN2Cc2cccs2)cc1,0.0,2.4,-0.8
Cc1c(CC(=O)NCCC(=O)O)c(=O)oc2cc3occ(-c4ccccc4)c3cc12,0.2,40.1*,-0.8
Cc1ccn2c(=O)nc(SCC(=O)N3CCCc4ccccc43)nc2c1,0.0,/,-5.2
